Assay results from ChEMBL document CHEMBL1770091, “Synthesis and biological evaluation of benzyl styrylsulfonyl derivatives as potent anticancer mitotic inhibitors” (Bioorg Med Chem Lett, 2011).

Columns and labels:
[1] = Cytotoxicity against human MRC5 cells after 72 hrs by MTT assay; type: cell-based
How it was run: (§1)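 Standard 72-h MTT cytotoxicity assay, reported as GI50. Cancer lines were run alongside non-transformed MRC-5 lung fibroblasts.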

T47D [2] = experiment: Cytotoxicity against human T47D cells after 72 hrs by MTT assay; type: functional; how it was run: as §1
HCT-116 = experiment: Cytotoxicity against human HCT116 cells after 72 hrs by MTT assay; type: functional; settings: HCT-116, 72 h; how it was run: as §1
[3] = Cytotoxicity against human MDA468 cells after 72 hrs by MTT assay; type: functional; settings: MDA-MB-468, 72 h
How it was run: (§2)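 MDA-468 cells were exposed to compound for 24, 48 or 72 h and growth inhibition was read by MTT assay. GI50 is the mean ± s.d. of three independent assays.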

MCF7 [4] = experiment: Cytotoxicity against human MCF7 cells after 72 hrs by MTT assay; type: functional; settings: MCF7, 72 h; how it was run: as §1
MCF7 [5] = experiment: Metabolic stability of the compound in human MCF7 cells at 1 uM; type: ADME, cell-based; settings: mcf7, 1 µM
MRC5 [6] = experiment: Metabolic stability of the compound in human MRC5 cells at 1 uM; type: ADME, cell-based; settings: mrc5, 1 µM
[7] = Cell cycle arrest in human MDA468 cells assessed as accumulation at G2/M phase at 1 uM after 20 hrs by flow cytometry; type: functional, cell-based; settings: MDA-MB-468
How it was run: (§3)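 Cells in exponential growth seeded at 4×10^5, incubated overnight at 37 °C in humidified 5% CO2, then exposed to compound for 20 h. Cells collected, washed once in cold PBS, resuspended in hypotonic fluorochrome solution, and analysed for cell-cycle distribution (% G2/M DNA content) by flow cytometry. Mean ± s.d. of three independent experiments; DMSO vehicle control.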

[8] = Cytotoxicity against human MDA468 cells after 24 hrs by MTT assay; type: functional; settings: MDA-MB-468, 24 h; how it was run: as §2
MDA-MB-468 = experiment: Induction of apoptosis in human MDA468 cells assessed as appearance of apoptotic bodies after 20 hrs by annexinV/propidium iodide staining; type: functional, cell-based
How it was run: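 After overnight culture, 4×10^5 cells per well were treated with compound at 0.5, 1 and 10 μM for 20 h. Apoptosis was measured by annexin V/PI double staining and flow analysis, scored as early (annexin V-positive) plus late (annexin V- and PI-positive) apoptotic cells. Mean ± s.d. of three independent experiments versus DMSO vehicle control.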

[9] = Cell cycle arrest in human MDA468 cells assessed as accumulation at G2/M phase at 0.5 uM after 20 hrs by flow cytometry; type: functional, cell-based; settings: MDA-MB-468; how it was run: as §3
[10] = Cytotoxicity against human MDA468 cells after 48 hrs by MTT assay; type: functional; settings: MDA-MB-468, 48 h; how it was run: as §2
T47D [11] = experiment: Ratio of GI50 for human MRC5 cells to GI50 for human T47D cells
How it was run: (§4)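 Selectivity was calculated as GI50 in non-transformed MRC-5 fibroblasts divided by GI50 in each cancer line. All GI50 values came from 72-h MTT assays.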

MRC5 [12] = experiment: Ratio of GI50 for human MRC5 cells to GI50 for human MDA468 cells; how it was run: as §4
MRC5 [13] = experiment: Ratio of GI50 for human MRC5 cells to GI50 for human MCF7 cells; how it was run: as §4
MRC5 [14] = experiment: Ratio of GI50 for human MRC5 cells to GI50 for human HCT116 cells; how it was run: as §4

Row | SMILES | GI50 at 72 h [1] [µM] | GI50 (T47D [2]) [µM] | GI50 (HCT-116) [µM] | GI50 [3] [µM] | GI50 (MCF7 [4]) [µM] | Stability (MCF7 [5]) | Stability (MRC5 [6]) | Activity [7] [%] | GI50 [8] [µM] | Activity (MDA-MB-468) | Activity [9] [%] | GI50 [10] [µM] | RatioGI50 (T47D [11]) | RatioGI50 (MRC5 [12]) | RatioGI50 (MRC5 [13]) | RatioGI50 (MRC5 [14])
1 | COc1ccc(CS(=O)(=O)CC(=O)Nc2c(C)cc(C)cc2C)cc1[N+](=O)[O-] | 28 | > 30 | 7.91 | > 30 | > 30 | – | – | – | – | – | – | – | – | – | – | –
2 | COc1ccc(OC)c(NC(=O)CS(=O)(=O)Cc2ccc(OC)c([N+](=O)[O-])c2)c1 | > 30 | > 30 | > 30 | > 30 | > 30 | – | – | – | – | – | – | – | – | – | – | –
3 | COc1ccc(CS(=O)(=O)/C=C/c2ccc(OC)c(OC)c2OC)cc1N | > 30 | 5.9 | 5.31 | 3.48 | 5.95 | – | – | – | – | – | – | – | – | – | – | –
4 | COc1ccc(CS(=O)(=O)/C=C/c2ccc(OC)c(OC)c2OC)cc1[N+](=O)[O-] | > 30 | > 30 | 27.9 | 21.9 | > 30 | – | – | – | – | – | – | – | – | – | – | –
5 | COc1cc(OC)c(/C=C/S(=O)(=O)Cc2ccc(OC)c([N+](=O)[O-])c2)c(OC)c1 | 2.91 | – | 0.66 | – | 0.88 | – | – | – | – | – | – | – | – | – | – | –
6 | COc1ccc(CS(=O)(=O)CC(=O)Nc2ccccc2)cc1[N+](=O)[O-] | > 30 | > 30 | > 30 | > 30 | > 30 | – | – | – | – | – | – | – | – | – | – | –
7 | COc1cc(OC)c(/C=C/S(=O)(=O)Cc2ccc(OC)c(NCC(=O)O)c2)c(OC)c1 [RIGOSERTIB] | 0.71 | < 0.01 | 0.05 | 0.02 | 0.05 | Stable | Stable | 84 | 0.601 | Dose-dependent effect | 58 | 0.302 | – | – | – | –
8 | COc1cc(OC)c(/C=C/S(=O)(=O)Cc2ccc(OC)c(N)c2)c(OC)c1 | 0.08 | – | < 0.01 | 0.03 | < 0.01 | – | – | – | – | – | – | – | – | – | – | –
9 | COc1cc(/C=C/S(=O)(=O)Cc2ccc(OC)c([N+](=O)[O-])c2)cc(OC)c1 | > 30 | > 30 | > 30 | 16.5 | > 30 | – | – | – | – | – | – | – | – | – | – | –
10 | COc1cc(OC)c(/C=C/S(=O)(=O)Cc2ccc(OC)c(NC(C)=O)c2)c(OC)c1 | 0.81 | – | 0.15 | – | 0.35 | – | – | – | – | – | – | – | – | – | – | –
11 | COc1ccc(CS(=O)(=O)/C=C/c2c(OC)cccc2OC)cc1[N+](=O)[O-] | > 30 | > 30 | 10.2 | 5.46 | 13.7 | – | – | – | – | – | – | – | – | – | – | –
12 | COc1ccc(CS(=O)(=O)CC(=O)Nc2ccccc2)cc1N | > 30 | > 30 | > 30 | > 30 | > 30 | – | – | – | – | – | – | – | – | – | – | –
13 | COc1ccc(CS(=O)(=O)/C=C/c2c(OC)cccc2OC)cc1N | 17.1 | 0.05 | 0.02 | 0.06 | 0.04 | – | – | – | – | – | – | – | <280 | <280 | <280 | <280
14 | COc1ccc(CS(=O)(=O)CC(=O)Nc2c(C)cc(C)cc2C)cc1N | > 30 | > 30 | > 30 | > 30 | > 30 | – | – | – | – | – | – | – | – | – | – | –
15 | COc1cc(OC)c(NC(=O)CS(=O)(=O)Cc2ccc(OC)c([N+](=O)[O-])c2)c(OC)c1 | > 30 | > 30 | 18.8 | > 30 | > 30 | – | – | – | – | – | – | – | – | – | – | –
16 | COc1cc(/C=C/S(=O)(=O)Cc2ccc(OC)c(N)c2)cc(OC)c1 | > 30 | 0.53 | 0.54 | 0.52 | 0.49 | – | – | – | – | – | – | – | <80 | <80 | <80 | <80
17 | COc1cc(OC)c(/C=C/[S+]([O-])Cc2ccc(OC)c(N)c2)c(OC)c1 (configuration not stated) | > 30 | 0.06 | < 0.01 | < 0.01 | < 0.01 | Stable | Stable | 85 | 0.559 | Dose-dependent effect | 77 | 0.137 | – | – | – | –
